SMILES strings stand for the structures.

One experiment deals with Leishmania infantum. The experiment is described as follows: Percentage of activity against Leishmania infantum at 1.56 uM. It is filed as functional.
Settings: not given
The essentials: (§1)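 Starch-stimulated mouse peritoneal macrophages, 30 000/well, infected after 24 h with spleen-derived L. infantum amastigotes (10:1) together with 2-fold drug dilutions (12.5–1.56 µM). Incubated 7 days at 37 °C, 5% CO2. Wright-stained slides scored microscopically as % reduction of total parasite load or of infected macrophages. Uninfected treated cultures judged microscopically for macrophage toxicity.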
Turning to `COc1ccc2nc3cc(Cl)ccc3c(NCCCCCCNc3c4ccc(Cl)cc4nc4ccc(OC)cc34)c2c1`, the “Antileishmanial activity (% reduction of parasite load)” value worked out at 0%.
As for `COc1ccc2nc3cc(Cl)ccc3c(NCCCN(CCCNc3c4ccc(Cl)cc4nc4ccc(OC)cc34)C(=O)C(C)NC(=O)OCC3c4ccccc4-c4ccccc43)c2c1` (centres undefined), the “Antileishmanial activity (% reduction of parasite load)” value worked out at 0%.

For the next experiment, the system named is MRC5. The experiment can be described thus: Cytotoxicity on MRC-5 cells at 3.13 uM. Type of experiment: functional. Conditions: Homo sapiens. The essentials: (§2)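 MRC-5 human diploid embryonic lung cells seeded at 5 000/well, washed after 24 h, then given 2-fold drug dilutions (25, 12.5, 6.25, 3.13 µM) in RPMI + 5% FCS, final DMSO below 0.5%. Incubated 7 days at 37 °C, 5% CO2. MTT colorimetric read-out, scored as % reduction of absorbance at 540 nm versus untreated controls.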
`COc1ccc2nc3cc(Cl)ccc3c(NCCCCCCNc3c4ccc(Cl)cc4nc4ccc(OC)cc34)c2c1` came in with a cytotoxicity at 3.13 µM of 20%.
The same measure, in the same setting: then `COc1ccc2nc3cc(Cl)ccc3c(NCCCN(CCCNc3c4ccc(Cl)cc4nc4ccc(OC)cc34)C(=O)C(C)NC(=O)OCC3c4ccccc4-c4ccccc43)c2c1` (centres undefined), with 100%.

A further experiment concerns Trypanosoma cruzi. The experiment can be described thus: Percentage of activity against Trypanosoma cruzi at 3.13 uM. Type of experiment: functional.
Settings: not given
In outline: (§3)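 Mouse peritoneal macrophages, 30 000/well, infected after 24 h with about 100 000 T. cruzi trypomastigotes per well plus 2-fold drug dilutions (12.5–1.56 µM). Incubated 4 days at 37 °C, 5% CO2. Methanol-fixed, Giemsa-stained and scored microscopically as % reduction of total parasite load (free trypomastigotes plus intracellular amastigotes) versus untreated controls.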
Turning to `COc1ccc2nc3cc(Cl)ccc3c(NCCCCCCNc3c4ccc(Cl)cc4nc4ccc(OC)cc34)c2c1`, the “Reduction of T. cruzi parasite load” value is 0%.
In the case of `COc1ccc2nc3cc(Cl)ccc3c(NCCCN(CCCNc3c4ccc(Cl)cc4nc4ccc(OC)cc34)C(=O)C(C)NC(=O)OCC3c4ccccc4-c4ccccc43)c2c1` (centres undefined), the “Reduction of T. cruzi parasite load” value is given as 0%.

The next experiment concerns Leishmania infantum. The experiment can be described thus: Percentage of activity against Leishmania infantum at 6.25 uM; Toxic upon mouse primary peritoneal macrophages. Type of experiment: functional, organism-based.
Settings: not given
In outline: as §1
Turning to `COc1ccc2nc3cc(Cl)ccc3c(NCCCN(CCCNc3c4ccc(Cl)cc4nc4ccc(OC)cc34)C(=O)C(C)NC(=O)OCC3c4ccccc4-c4ccccc43)c2c1` (centres undefined), the Cytotoxicity result was “Toxic”.

In the next experiment the test system is Leishmania infantum. The experiment is described as follows: Percentage of activity against Leishmania infantum at 3.13 uM. It is filed as functional.
Settings: not given
The essentials:
as §1
In the case of `COc1ccc2nc3cc(Cl)ccc3c(NCCCCCCNc3c4ccc(Cl)cc4nc4ccc(OC)cc34)c2c1`, the “Percent antileishmanial activity (reduction of parasite load)” value came out at 0%.
Still for that read-out and setting: then `COc1ccc2nc3cc(Cl)ccc3c(NCCCN(CCCNc3c4ccc(Cl)cc4nc4ccc(OC)cc34)C(=O)C(C)NC(=O)OCC3c4ccccc4-c4ccccc43)c2c1` (centres undefined), with 40%.

A further experiment has as its system Trypanosoma brucei. The experiment is described as follows: Percentage of activity against Trypanosoma brucei at 3.13 uM. Type of experiment: functional.
Settings: not given
The essentials: (§4)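 Bloodstream-form T. brucei in HMI-9 medium, 10 000 parasites/well, exposed to 12.5, 6.25, 3.13 and 1.56 µM drug for 4 days. Read-out is % inhibition of parasite multiplication. Macrophage toxicity judged on mouse primary peritoneal macrophages.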
On to `COc1ccc2nc3cc(Cl)ccc3c(NCCCCCCNc3c4ccc(Cl)cc4nc4ccc(OC)cc34)c2c1`, for which the Parasite growth inhibition was determined as 99%.
Same read-out and setting: then `COc1ccc2nc3cc(Cl)ccc3c(NCCCN(CCCNc3c4ccc(Cl)cc4nc4ccc(OC)cc34)C(=O)C(C)NC(=O)OCC3c4ccccc4-c4ccccc43)c2c1` (centres undefined), with 100%.

The next experiment deals with Trypanosoma cruzi. The experiment can be described thus: In Vitro evaluation for the percentage of activity towards Trypanosoma cruzi at 6.25 uM Concentration; Toxic upon mouse primary peritoneal macrophages. It is filed as functional, organism-based.
Settings: not given
The essentials: as §3
In the case of `COc1ccc2nc3cc(Cl)ccc3c(NCCCN(CCCNc3c4ccc(Cl)cc4nc4ccc(OC)cc34)C(=O)C(C)NC(=O)OCC3c4ccccc4-c4ccccc43)c2c1` (centres undefined), the Cytotoxicity entry was “Toxic”.

The next experiment relates to Trypanosoma brucei. The experiment is described as follows: Percentage of activity against Trypanosoma brucei at 6.25 uM.
Settings: not given
It is filed as functional. In outline: as §4
For the compound `COc1ccc2nc3cc(Cl)ccc3c(NCCCCCCNc3c4ccc(Cl)cc4nc4ccc(OC)cc34)c2c1`, the “Inhibition of parasite multiplication” value was 100%.
Still for that read-out and setting: then `COc1ccc2nc3cc(Cl)ccc3c(NCCCN(CCCNc3c4ccc(Cl)cc4nc4ccc(OC)cc34)C(=O)C(C)NC(=O)OCC3c4ccccc4-c4ccccc43)c2c1` (centres undefined), with 100%.

The next experiment has as its system Trypanosoma cruzi. The experiment is described as follows: Percentage of activity against Trypanosoma cruzi at 12.5 uM. It is filed as functional.
Settings: not given
In outline: as §3
Consider `COc1ccc2nc3cc(Cl)ccc3c(NCCCCCCNc3c4ccc(Cl)cc4nc4ccc(OC)cc34)c2c1`, for which the “T. cruzi parasite load reduction” value was 70%.

The test system of the next experiment is Trypanosoma cruzi. The experiment can be described thus: Percentage of activity against Trypanosoma cruzi at 1.56 uM. It is filed as functional.
Settings: not given
The essentials: as §3
`COc1ccc2nc3cc(Cl)ccc3c(NCCCCCCNc3c4ccc(Cl)cc4nc4ccc(OC)cc34)c2c1`: the Parasite load reduction is 0%.
The same measure, in the same setting: then `COc1ccc2nc3cc(Cl)ccc3c(NCCCN(CCCNc3c4ccc(Cl)cc4nc4ccc(OC)cc34)C(=O)C(C)NC(=O)OCC3c4ccccc4-c4ccccc43)c2c1` (centres undefined), with 0%.

The test system of another experiment is Plasmodium falciparum. The experiment can be described thus: In vitro sensitivity for Plasmodium falciparum FcB1R. Type of experiment: functional, organism-based.
Settings: not given
The essentials: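 Asynchronous P. falciparum cultures in human erythrocytes (0.5% parasitemia, 1% haematocrit) exposed to serially diluted drug for 24 h at 37 °C. [3H]hypoxanthine (0.5 µCi/well) then added for a further 24 h. Uptake compared with drug-free controls on the same plate. IC50 taken from the concentration–response curve, averaged over independent experiments. DMSO ≤0.1%.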
A word on the IC50: it is the point on the concentration scale where inhibition reaches its midpoint. High values mean weaker potency, low ones greater potency. `COc1ccc2nc3cc(Cl)ccc3c(NCCCCCCNc3c4ccc(Cl)cc4nc4ccc(OC)cc34)c2c1`: inhibition was half-maximal at 16 nM (IC50).
Still for that read-out and setting: the result for `COc1ccc2nc3cc(Cl)ccc3c(NCCCN(CCCNc3c4ccc(Cl)cc4nc4ccc(OC)cc34)C(=O)C(C)NC(=O)OCC3c4ccccc4-c4ccccc43)c2c1` (centres undefined) reads 232 nM.

The test system of another experiment is Trypanosoma cruzi. The experiment is described as follows: Percentage of activity against Trypanosoma cruzi at 12.5 uM; Toxic upon mouse primary peritoneal macrophages. It is filed as functional, organism-based.
Settings: not given
In outline:
as §3
For `COc1ccc2nc3cc(Cl)ccc3c(NCCCN(CCCNc3c4ccc(Cl)cc4nc4ccc(OC)cc34)C(=O)C(C)NC(=O)OCC3c4ccccc4-c4ccccc43)c2c1` (centres undefined), the Cytotoxicity result was “Toxic”.

The subject of a further experiment is MRC5. The experiment is described as follows: Cytotoxicity on MRC-5 cells at 12.5 uM. It is filed as functional. Conditions: Homo sapiens. The essentials:
as §2
As for `COc1ccc2nc3cc(Cl)ccc3c(NCCCCCCNc3c4ccc(Cl)cc4nc4ccc(OC)cc34)c2c1`, the cytotoxicity at 12.5 µM turned out to be 90%.
On the same count and under the same terms, then `COc1ccc2nc3cc(Cl)ccc3c(NCCCN(CCCNc3c4ccc(Cl)cc4nc4ccc(OC)cc34)C(=O)C(C)NC(=O)OCC3c4ccccc4-c4ccccc43)c2c1` (centres undefined), with 100%.

The test system of another experiment is Leishmania infantum. The experiment is described as follows: Percentage of activity against Leishmania infantum 6.25 uM. It is filed as functional.
Settings: not given
In outline:
as §1
Consider `COc1ccc2nc3cc(Cl)ccc3c(NCCCCCCNc3c4ccc(Cl)cc4nc4ccc(OC)cc34)c2c1`, for which the “Antileishmanial activity (% reduction of parasite load)” value is reported as 0%.

In the next experiment the test system is MRC5. The experiment can be described thus: Cytotoxicity on MRC-5 cells at 25 uM. Type of experiment: functional. Conditions: Homo sapiens. In outline:
as §2
`COc1ccc2nc3cc(Cl)ccc3c(NCCCCCCNc3c4ccc(Cl)cc4nc4ccc(OC)cc34)c2c1` had a cytotoxicity at 25 µM of 100%.
Same read-out and setting: then `COc1ccc2nc3cc(Cl)ccc3c(NCCCN(CCCNc3c4ccc(Cl)cc4nc4ccc(OC)cc34)C(=O)C(C)NC(=O)OCC3c4ccccc4-c4ccccc43)c2c1` (centres undefined), with 100%.

The subject of a further experiment is Leishmania infantum. The experiment is described as follows: Percentage of activity against Leishmania infantum at 12.5 uM Concentration; Toxic upon mouse primary peritoneal macrophages. It is filed as functional, organism-based.
Settings: not given
In outline: as §1
Turning to `COc1ccc2nc3cc(Cl)ccc3c(NCCCN(CCCNc3c4ccc(Cl)cc4nc4ccc(OC)cc34)C(=O)C(C)NC(=O)OCC3c4ccccc4-c4ccccc43)c2c1` (centres undefined), the Cytotoxicity entry is “Toxic”.

The test system of the next experiment is Trypanosoma brucei. The experiment can be described thus: Percentage of activity against Trypanosoma brucei at 12.5 uM. Type of experiment: functional.
Settings: not given
The essentials: as §4
On to `COc1ccc2nc3cc(Cl)ccc3c(NCCCCCCNc3c4ccc(Cl)cc4nc4ccc(OC)cc34)c2c1`, for which the “Inhibition of parasite multiplication” value is given as 100%.
Same read-out and setting: then `COc1ccc2nc3cc(Cl)ccc3c(NCCCN(CCCNc3c4ccc(Cl)cc4nc4ccc(OC)cc34)C(=O)C(C)NC(=O)OCC3c4ccccc4-c4ccccc43)c2c1` (centres undefined), with 100%.

Another experiment concerns MRC5. The experiment is described as follows: Cytotoxicity on MRC-5 cells at 6.25 uM. Conditions: Homo sapiens. It is filed as functional. The essentials: as §2
On to `COc1ccc2nc3cc(Cl)ccc3c(NCCCCCCNc3c4ccc(Cl)cc4nc4ccc(OC)cc34)c2c1`, for which the cytotoxicity at 6.25 µM was 80%.
The same measure, in the same setting: then `COc1ccc2nc3cc(Cl)ccc3c(NCCCN(CCCNc3c4ccc(Cl)cc4nc4ccc(OC)cc34)C(=O)C(C)NC(=O)OCC3c4ccccc4-c4ccccc43)c2c1` (centres undefined), with 100%.

In a further experiment the test system is Trypanosoma brucei. The experiment can be described thus: Percentage of activity against Trypanosoma brucei at 1.56 uM. Type of experiment: functional.
Settings: not given
In outline:
as §4
As for `COc1ccc2nc3cc(Cl)ccc3c(NCCCCCCNc3c4ccc(Cl)cc4nc4ccc(OC)cc34)c2c1`, the “Percent inhibition of parasite multiplication” value is given as 90%.
The same measure, in the same setting: then `COc1ccc2nc3cc(Cl)ccc3c(NCCCN(CCCNc3c4ccc(Cl)cc4nc4ccc(OC)cc34)C(=O)C(C)NC(=O)OCC3c4ccccc4-c4ccccc43)c2c1` (centres undefined), with 100%.

The subject of a further experiment is Leishmania infantum. The experiment is described as follows: In Vitro evaluation for the percentage of activity towards Leishmania infantum at 12.5 uM Concentration. It is filed as functional.
Settings: not given
The essentials:
as §1
As to `COc1ccc2nc3cc(Cl)ccc3c(NCCCCCCNc3c4ccc(Cl)cc4nc4ccc(OC)cc34)c2c1`, the “Percent inhibition of Leishmania infantum” value amounted to 40%.

A further experiment concerns Trypanosoma cruzi. The experiment can be described thus: Percentage of activity against Trypanosoma cruzi at 6.25 uM Concentration. It is filed as functional.
Settings: not given
In outline: as §3
Regarding `COc1ccc2nc3cc(Cl)ccc3c(NCCCCCCNc3c4ccc(Cl)cc4nc4ccc(OC)cc34)c2c1`, the “Reduction of T. cruzi parasite load” value is 40%.

For the origin of these results see ChEMBL document CHEMBL1133105, “Antimalarial, antitrypanosomal, and antileishmanial activities and cytotoxicity of bis(9-amino-6-chloro-2-methoxyacridines): influence of the linker” (J Med Chem, 2000).
